The source of these data is ChEMBL document CHEMBL2057126, “Discovery of new inhibitors of Cdc25B dual specificity phosphatases by structure-based virtual screening” (J Med Chem, 2012).

The target of test [1] is T1, M-phase inducer phosphatase 2 (Homo sapiens) (UniProt P30305).
T1 sequence (whole entry): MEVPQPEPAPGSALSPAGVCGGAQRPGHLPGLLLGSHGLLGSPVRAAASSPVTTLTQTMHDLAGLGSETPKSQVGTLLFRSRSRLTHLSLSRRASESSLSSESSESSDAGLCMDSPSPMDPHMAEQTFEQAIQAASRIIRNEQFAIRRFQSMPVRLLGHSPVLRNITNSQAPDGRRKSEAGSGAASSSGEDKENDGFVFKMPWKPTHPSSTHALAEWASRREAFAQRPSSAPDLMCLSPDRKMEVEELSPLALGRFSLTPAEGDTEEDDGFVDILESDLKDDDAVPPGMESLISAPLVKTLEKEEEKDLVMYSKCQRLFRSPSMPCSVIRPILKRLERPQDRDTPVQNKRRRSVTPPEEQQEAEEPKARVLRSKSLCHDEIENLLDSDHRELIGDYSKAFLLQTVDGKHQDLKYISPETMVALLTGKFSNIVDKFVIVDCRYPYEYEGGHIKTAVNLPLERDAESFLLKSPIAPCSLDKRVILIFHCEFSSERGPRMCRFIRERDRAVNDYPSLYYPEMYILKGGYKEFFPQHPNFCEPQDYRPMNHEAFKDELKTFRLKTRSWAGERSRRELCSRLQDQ
In words: Reversible inhibition of recombinant phosphatase activity of Cdc25B catalytic domain expressed in Escherichia coli BL21(DE3) assessed as residual activity of enzyme measured after 10 fold dilution at 50 uM preincubated for 20 mins. In short, it runs like this:
(§1)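 Dilution test: Cdc25B pretreated with inhibitor for up to 20 min, mixture diluted 10-fold, and residual phosphatase activity measured to judge reversible versus irreversible inhibition.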

The target of test [2] is T2, M-phase inducer phosphatase 2 (Homo sapiens, UniProt P30305).
T2 sequence (P30305 whole entry): T1 sequence (whole entry)
As to the kind of experiment: Inhibition of recombinant phosphatase activity of Cdc25B catalytic domain expressed in Escherichia coli BL21(DE3) using OMFP as substrate by spectrofluorimetric analysis.

Test [3] addresses T1, M-phase inducer phosphatase 2 (Homo sapiens). As to the kind of experiment: Inhibition of recombinant phosphatase activity of Cdc25B catalytic domain expressed in Escherichia coli BL21(DE3) using OMFP as substrate at 50 uM by spectrofluorimetric analysis. In short, it runs like this:
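Single-point screen: percent inhibition of Cdc25B phosphatase activity (OMFP hydrolysis) measured with inhibitor at 50 μM.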

Test [4] shares this target. As to the kind of experiment: Irreversible inhibition of recombinant phosphatase activity of Cdc25B catalytic domain expressed in Escherichia coli BL21(DE3) assessed as residual activity of enzyme measured after 10 fold dilution at 50 uM preincubated for 20 mins. In outline:
as §1

Test [5] has the same target. As to the kind of experiment: Reversible inhibition of recombinant phosphatase activity of Cdc25B catalytic domain expressed in Escherichia coli BL21(DE3) assessed as residual activity of enzyme measured after 10 fold dilution at 100 uM preincubated for 20 mins.
Test [6] shares this target. As to the kind of experiment: Inhibition of recombinant phosphatase activity of Cdc25B catalytic domain expressed in Escherichia coli BL21(DE3) using OMFP as substrate at 100 uM after 15 mins by fluorimetric assay.
For test [7], the target named is T3, M-phase inducer phosphatase 3 (Homo sapiens) (UniProt P30307).
T3 sequence (whole entry): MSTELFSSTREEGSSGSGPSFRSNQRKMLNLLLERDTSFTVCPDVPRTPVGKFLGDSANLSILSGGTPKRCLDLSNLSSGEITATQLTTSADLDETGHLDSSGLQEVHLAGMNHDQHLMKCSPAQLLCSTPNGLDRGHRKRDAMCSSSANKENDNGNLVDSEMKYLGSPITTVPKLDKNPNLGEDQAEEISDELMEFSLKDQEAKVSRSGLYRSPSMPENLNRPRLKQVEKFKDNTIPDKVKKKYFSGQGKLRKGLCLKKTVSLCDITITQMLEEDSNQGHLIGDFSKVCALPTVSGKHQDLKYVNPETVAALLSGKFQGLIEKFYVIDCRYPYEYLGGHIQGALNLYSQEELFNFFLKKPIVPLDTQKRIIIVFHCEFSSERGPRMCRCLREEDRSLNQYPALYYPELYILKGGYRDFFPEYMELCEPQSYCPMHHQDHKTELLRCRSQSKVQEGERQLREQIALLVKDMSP
In words: Inhibition of recombinant phosphatase activity of Cdc25C catalytic domain expressed in Escherichia coli BL21(DE3) using OMFP as substrate at 100 uM after 15 mins by fluorimetric assay.

For test [8], the target named is T4, M-phase inducer phosphatase 1 (Homo sapiens) (UniProt P30304).
T4 sequence (whole entry): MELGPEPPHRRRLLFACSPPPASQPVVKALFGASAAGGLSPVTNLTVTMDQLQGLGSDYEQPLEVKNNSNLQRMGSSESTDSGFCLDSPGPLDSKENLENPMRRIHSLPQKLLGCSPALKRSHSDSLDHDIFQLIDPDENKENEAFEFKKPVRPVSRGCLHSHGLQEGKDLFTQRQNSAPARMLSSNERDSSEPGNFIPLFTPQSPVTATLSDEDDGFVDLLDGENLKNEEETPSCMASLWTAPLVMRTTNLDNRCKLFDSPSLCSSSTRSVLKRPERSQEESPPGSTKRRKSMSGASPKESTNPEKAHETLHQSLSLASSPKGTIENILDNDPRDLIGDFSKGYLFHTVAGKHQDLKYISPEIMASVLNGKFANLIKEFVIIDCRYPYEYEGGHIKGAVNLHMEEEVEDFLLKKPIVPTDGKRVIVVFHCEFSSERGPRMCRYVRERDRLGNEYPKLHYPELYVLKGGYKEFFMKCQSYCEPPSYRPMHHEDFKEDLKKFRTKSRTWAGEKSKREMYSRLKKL
In words: Inhibition of recombinant phosphatase activity of Cdc25A catalytic domain expressed in Escherichia coli BL21(DE3) using OMFP as substrate at 100 uM after 15 mins by fluorimetric assay.

Test [9] has as its target T1, M-phase inducer phosphatase 2 (Homo sapiens). In words: Reversible inhibition of recombinant phosphatase activity of Cdc25B catalytic domain expressed in Escherichia coli BL21(DE3) assessed as residual activity of enzyme measured after 10 fold dilution at 100 uM preincubated for 20 mins. In short, it runs like this: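 Cdc25B (0.5 μg) preincubated 20 min at room temperature with 100 μM inhibitor or DMSO vehicle, then diluted 10-fold. Residual phosphatase activity was read after adding OMFP substrate and expressed as percent of the untreated control. Mean ± SD of three determinations.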

Test [10] has as its target T2, M-phase inducer phosphatase 2. As to the kind of experiment: Competitive inhibition of recombinant phosphatase activity of Cdc25B catalytic domain expressed in Escherichia coli BL21(DE3) using OMFP as substrate by Lineweaver-Burk plot analysis.
Test [11] has as its target T5, M-phase inducer phosphatase 1 (Homo sapiens, UniProt P30304).
T5 sequence (P30304 whole entry): T4 sequence (whole entry)
In words: Inhibition of recombinant phosphatase activity of Cdc25A catalytic domain expressed in Escherichia coli BL21(DE3) using OMFP as substrate by Lineweaver-Burk plot analysis. In outline: (§2)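 Purified recombinant Cdc25A catalytic domain; phosphatase activity measured as OMFP hydrolysis versus inhibitor concentration to derive IC50, with Ki calculated from kinetic measurements. Results are averages ± SD of three determinations.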

For test [12], the target named is T5, M-phase inducer phosphatase 1. In words: Inhibition of recombinant phosphatase activity of Cdc25A catalytic domain expressed in Escherichia coli BL21(DE3) using OMFP as substrate by spectrofluorimetric analysis. In outline:
as §2

Each structure is given as a SMILES string. Activity calls are given as the source filed them. No cut-off for these calls is given here.

For orientation: inhibition means the relative decrease from the control value, in per cent. One may read the IC50 as the midpoint of a concentration-inhibition curve. Broadly, the Ki is a measure of affinity in units of concentration, obtained from inhibition or displacement.

For the compound `Nc1ccc(C(=O)O)cc1S(=O)(=O)c1cc(C(=O)O)ccc1N`, in test [1], the inhibition entry is “Active”. Further, the half-inhibitory concentration (IC50) in test [2] stood at 20.1 µM. Also, the inhibition in test [3] was determined as 62%.

With `O=C1C=C(Nc2cccc(C(=O)O)c2)c2ccccc2C1=O`, in test [4], the inhibition entry was “Active”. Further, the half-inhibitory concentration (IC50) in [2] was 4.2 µM. Further, the inhibition in [3] came to 85%.

In the case of `O=C(Nc1ccc2ncccc2c1)Nc1ccc2ncccc2c1`, the inhibition entry in [5] is “Active”. Besides, the inhibition came out at 32% in test [6], 48% in [7] and 47% in test [8].

Turning to `O=C(C(=O)c1ccc(O)c(O)c1)c1ccc(O)c(O)c1`, in test [3], the inhibition amounted to 22%.

Turning to `CNc1ccc(C(=O)c2ccccc2C(=O)O)cc1[N+](=O)[O-]`, the inhibition result in [1] is “Active”. For the same compound, the IC50 in test [2] came to 7.9 µM. For the same compound, the inhibition in test [3] came to 65%.

Regarding `O=C(O)c1ccccc1C(=O)c1cccc2ccccc12`, the inhibition in test [3] is 41%.

On to `O=C1C=C(Nc2nc(C(=O)O)cc(=O)[nH]2)c2ccccc2C1=O`, for which, in [2], the half-maximal inhibitory concentration (IC50) came to 9.9 µM.

As for `O=C(O)c1ccccc1-c1ccccc1C(=O)Nc1ccc2c(c1)nc(O)c1ccccc12`, in [5], the inhibition entry was “Active”. Further, the inhibition in [6] turned out to be 45%; in [7], 48%; in [8] it was 66%.

As for `O=C(O)C1CCCN1Cc1c[nH]c2ccccc12` (stereo unspecified), the values for the inhibition in test [6], in test [7] and in test [8] were 37%, 45% and 39%, respectively.

On to `O=C(O)c1ccccc1C(=O)c1ccc(Cl)c([N+](=O)[O-])c1`, for which, in [3], the inhibition was determined as 13%.

Turning to `O=C1C=C(Nc2nc(O)cc(C(=O)O)n2)c2ccccc2C1=O`, the inhibition entry in test [4] is “Active”. The inhibition in [3] amounted to 60%.

On to `Nc1ccc(Cc2ccc(N)c(C(=O)O)c2)cc1C(=O)O`, for which, in test [1], the inhibition entry was “Active”. Besides, the IC50 in test [2] was found to be 23.8 µM. Also, the inhibition in [3] came out at 52%.

On to `NS(=O)(=O)c1cc2c(cc1Cl)N=C(CCC(=O)O)NS2(=O)=O`, for which, in [5], the inhibition result is “Active”. In addition, the inhibition in [6] was found to be 41%; in test [7] it was 47%; in test [8], 21%.

On to `O=C(O)c1cccc(Nc2ccccc2C(=O)O)c1`, for which, in test [3], the inhibition turned out to be 18%.

Turning to `O=C(O)c1cccc(F)c1C(=O)c1ccc2ccccc2c1`, the inhibition in [3] worked out at 34%.

For `Cn1c(COc2ccccc2C(=O)O)nc2ccccc21`, the inhibition result in test [5] is “Active”. In addition, the inhibition in [6] is 43%; in [7], 35%; in test [8], 10%.

In the case of `CC(C)(Oc1ccc(-c2cccc3ccccc23)cc1)C(=O)O`, in [5], the inhibition entry was “Active”. In addition, the inhibition in test [6] was found to be 40%; in test [7], 50%; in [8], 47%.

On to `O=C(O)c1ccccc1C(=O)c1ccc(-c2ccccc2)cc1`, for which the inhibition result in [1] is “Active”. Also, the IC50 in [2] worked out at 23.1 µM. Further, the inhibition in test [3] was found to be 54%.

Regarding `CN(CCC(=O)O)C1=Nc2ccc(Cl)cc2C(c2ccccc2)=[N+]([O-])C1`, the inhibition entry in test [5] is “Active”. The results for the inhibition in test [6], in test [7] and in [8] were 43%, 48% and 28%, respectively.

As for `COc1cc(O)c(C(=O)c2ccccc2)cc1S(=O)(=O)O`, in test [3], the inhibition was 49%.

As to `O=C(O)c1ccccc1C(=O)c1cccc([N+](=O)[O-])c1`, the inhibition in [3] came out at 17%.

In the case of `CC1=NN(c2ccc(S(=O)(=O)O)cc2)C(=O)/C1=C/c1ccc(Cl)cc1`, in test [5], the inhibition entry was “Active”. Moreover, the inhibition in test [6] turned out to be 46%; in test [7] it was 54%; in test [8], 17%.

Turning to `CC(=O)c1ccc(C(=O)c2ccccc2C(=O)O)cc1`, the inhibition in test [3] was determined as 20%.

For the compound `Nc1ccc(-c2ccc(Nc3cc(S(=O)(=O)O)c(N)c4c3C(=O)c3ccccc3C4=O)cc2)c(S(=O)(=O)O)c1`, the inhibition was 89% in test [6], 49% in test [7] and 72% in test [8].

With `O=C(O)c1cc(C(=O)C(=O)c2cc(C(=O)O)c(O)c3ccccc23)c2ccccc2c1O`, the inhibition in test [3] is 26%.

Take `CC1C2C=CC1C(c1c3ccc(=O)c(O)c-3oc3c(O)c(O)ccc13)C2C(=O)O` (stereo unspecified): in test [9], the inhibition entry is “Active”. The inhibition in [6], in test [7] and in test [8] was 98% each time.

`COc1ccc(Cc2ccc3[nH]c(=O)cc(C)c3c2)cc1S(=O)(=O)O`: the inhibition constant Ki was 84 µM in test [10] and 203 µM in test [11]. In addition, the values for the IC50 in test [12] and in test [2] were 86 µM and 133 µM, respectively.

For `O=C(O)c1cccc(Oc2ccc(C(=O)O)c([N+](=O)[O-])c2)c1`, in test [3], the inhibition worked out at 37%.

Consider `O=C(O)c1ccccc1C(=O)CCC(=O)c1ccccc1C(=O)O`, for which the inhibition in test [3] worked out at 20%.

Turning to `O=C(O)c1ccc(C(=O)c2ccccc2C(=O)O)cc1`, the inhibition in test [3] came to 12%.

Regarding `O=C(O)c1ccccc1C(=O)c1ccc(O)c([N+](=O)[O-])c1`, in test [3], the inhibition was found to be 13%.

Consider `Sc1ccc2ccccc2c1CNCc1ccccc1`, for which the values for the inhibition in test [6], in test [7] and in test [8] were 60%, 53% and 35%, respectively.
